According to ChEMBL document CHEMBL1154405, “An early response to environmental stress involves regulation of OmpX and OmpF, two enterobacterial outer membrane pore-forming proteins” (2007):
Active and inactive are the calls of the source. The rule behind the calls is not given here.

Tests used:
Escherichia coli [1] = assay: Increase in ompX-lacZ expression in Escherichia coli deltaompX mutant assessed as increase in beta-galactosidase activity after 60 mins relative to control; type: functional, organism-based
Summary of the method: (§1)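 Strains electrotransformed with an ompX–lacZ fusion plasmid (pMD08): E. coli JM109, MC1061 ompX::Cm, AG100, CH164 (marA), E. aerogenes ATCC 15038. Grown in LB (with or without NaCl) to OD600 0.2 at 37°C. Treated with subinhibitory stresses (MIC-derived) or NaCl osmotic shock. Miller units read after 60 min; means of five independent experiments with SD.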

Escherichia coli [2] = assay: Increase in ompX-lacZ expression in Escherichia coli JM109 assessed as ompX upregulation after 60 mins relative to control; type: functional, organism-based; summary of the method: as §1
Escherichia coli [3] = assay: Increase in ompX-lacZ expression in Escherichia coli JM109 assessed as increase in beta-galactosidase activity after 60 mins relative to control; type: functional, organism-based; summary of the method: as §1
Klebsiella aerogenes [4] = assay: Increase in ompX-lacZ expression in Enterobacter aerogenes ATCC 15038 assessed as ompX upregulation after 60 mins relative to control; type: functional, organism-based; summary of the method: as §1
Klebsiella aerogenes [5] = assay: Increase in ompX-lacZ expression in Enterobacter aerogenes ATCC 15038 assessed as increase in beta-galactosidase activity after 60 mins relative to control; type: functional, organism-based; summary of the method: as §1
Escherichia coli [6] = assay: Effect on ompF-lacZ fusion translation in wild type Escherichia coli MC1061 assessed as percent decrease in Miller units of beta-galactosidase activity after 60 mins relative to control; type: functional; set-up: scale not given: the % may be the effect or the level left
Summary of the method: (§2)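 E. coli strains carrying ompF-lacZ reporter constructs (pCeJa01/pCeJa02) were grown in LB broth, with or without NaCl, to early exponential phase (OD600 0.2). Stress compounds were then added at subinhibitory concentrations, set from MICs for each strain and promoter, and incubation continued at 37°C. Beta-galactosidase activity (Miller method) was read at time intervals. Percent decrease versus control was calculated, with Student t test and standard deviations.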

Escherichia coli [7] = assay: Effect on ompF-lacZ fusion translation in wild type Escherichia coli MC1061 assessed as percent decrease in Miller units of beta-galactosidase activity after 90 mins relative to control; type: functional; set-up: scale not given: the % may be the effect or the level left
Summary of the method: (§3)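 ompF promoter–lacZ fusions (pCeJa01, pCeJa02) carried in E. coli AG100 and its marA mutant CH164, and in MC1061 and MC1061 ompX::Cm. Cultures grown in LB (with or without NaCl) to OD600 0.2, then stress added at subinhibitory levels set per strain and promoter from MIC assays, 37°C. β-Galactosidase measured at time intervals (Miller method); percent decrease versus control, SD, Student t test.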

Escherichia coli [8] = assay: Effect on ompF-lacZ fusion translation in wild type Escherichia coli MC1061 assessed as percent decrease in Miller units of beta-galactosidase activity after 120 mins relative to control; type: functional; set-up: scale not given: the % may be the effect or the level left; summary of the method: as §3
Escherichia coli [9] = assay: Effect on ompF-lacZ fusion translation in ompX-negative Escherichia coli mutant assessed as percent decrease in Miller units of beta-galactosidase activity after 90 mins relative to control; type: functional; set-up: scale not given: the % may be the effect or the level left; summary of the method: as §3
Escherichia coli [10] = assay: Effect on ompF-lacZ fusion translation in ompX-negative Escherichia coli mutant assessed as percent decrease in Miller units of beta-galactosidase activity after 120 mins relative to control; type: functional; set-up: scale not given: the % may be the effect or the level left; summary of the method: as §3
Escherichia coli [11] = assay: Effect on ompF-lacZ fusion translation in wild type Escherichia coli AG100 assessed as percent decrease in Miller units of beta-galactosidase activity after 60 mins relative to control; type: functional; set-up: scale not given: the % may be the effect or the level left; summary of the method: as §3
Escherichia coli [12] = assay: Increase in ompX-lacZ expression in Escherichia coli deltaompX mutant assessed as ompX upregulation after 60 mins relative to control; type: functional
Summary of the method: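 E. coli ompX::Cm strain transformed by electroporation with pMD08 (ompX-lacZ fusion), grown in LB broth (with or without NaCl) to OD600 0.2. Stresses were then added at strain-specific subinhibitory concentrations derived from MICs; osmotic shock was given as NaCl. Cultures were incubated 60 min at 37°C with growth rate monitored. Miller-unit beta-galactosidase activity is the mean of five independent experiments with SD.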

Escherichia coli [13] = assay: Increase in ompX-lacZ expression in marA-negative Escherichia coli CH164 mutant assessed as beta-galactosidase activity after 60 mins relative to control; type: functional; summary of the method: as §1
Escherichia coli [14] = assay: Effect on ompF-lacZ fusion translation in wild type Escherichia coli AG100 assessed as percent decrease in Miller units of beta-galactosidase activity after 90 mins relative to control; type: functional; set-up: scale not given: the % may be the effect or the level left; summary of the method: as §2
Escherichia coli [15] = assay: Effect on ompF-lacZ fusion translation in wild type Escherichia coli AG100 assessed as percent decrease in Miller units of beta-galactosidase activity after 120 mins relative to control; type: functional; set-up: scale not given: the % may be the effect or the level left; summary of the method: as §3
Escherichia coli [16] = assay: Effect on ompF-lacZ fusion transcription in wild type Escherichia coli MC1061 assessed as percent decrease in Miller units of beta-galactosidase activity after 90 mins relative to control; type: functional; set-up: scale not given: the % may be the effect or the level left; summary of the method: as §3
Escherichia coli [17] = assay: Effect on ompF-lacZ fusion transcription in wild type Escherichia coli MC1061 assessed as percent decrease in Miller units of beta-galactosidase activity after 120 mins relative to control; type: functional; set-up: scale not given: the % may be the effect or the level left; summary of the method: as §3
Escherichia coli [18] = assay: Effect on ompF-lacZ fusion transcription in ompX-negative Escherichia coli mutant assessed as percent decrease in Miller units of beta-galactosidase activity after 90 mins relative to control; type: functional; set-up: scale not given: the % may be the effect or the level left; summary of the method: as §3
Escherichia coli [19] = assay: Effect on ompF-lacZ fusion transcription in ompX-negative Escherichia coli mutant assessed as percent decrease in Miller units of beta-galactosidase activity after 120 mins relative to control; type: functional; set-up: scale not given: the % may be the effect or the level left; summary of the method: as §3
Escherichia coli [20] = assay: Effect on ompF-lacZ fusion transcription in wild type Escherichia coli AG100 assessed as percent decrease in Miller units of beta-galactosidase activity after 60 mins relative to control; type: functional; set-up: scale not given: the % may be the effect or the level left; summary of the method: as §3
Escherichia coli [21] = assay: Effect on ompF-lacZ fusion transcription in wild type Escherichia coli AG100 assessed as percent decrease in Miller units of beta-galactosidase activity after 120 mins relative to control; type: functional; set-up: scale not given: the % may be the effect or the level left; summary of the method: as §3
Escherichia coli [22] = assay: Effect on ompF-lacZ fusion translation in ompX-negative Escherichia coli mutant assessed as percent decrease in Miller units of beta-galactosidase activity after 60 mins relative to control; type: functional; set-up: scale not given: the % may be the effect or the level left; summary of the method: as §3
Klebsiella aerogenes [23] = assay: Induction of ompX-lacZ expression in Enterobacter aerogenes ATCC 15038 assessed as total RNA content after 30 mins by RT-PCR; type: functional, organism-based
Escherichia coli [24] = assay: Effect on ompF-lacZ fusion transcription in ompX-negative Escherichia coli mutant assessed as percent decrease in Miller units of beta-galactosidase activity after 60 mins relative to control; type: functional; set-up: scale not given: the % may be the effect or the level left; summary of the method: as §3
Escherichia coli [25] = assay: Effect on ompF-lacZ fusion translation in marA-negative Escherichia coli CH164 mutant assessed as percent decrease in Miller units of beta-galactosidase activity after 60 mins relative to control; type: functional; set-up: scale not given: the % may be the effect or the level left; summary of the method: as §2
Escherichia coli [26] = assay: Effect on ompF-lacZ fusion translation in marA-negative Escherichia coli CH164 mutant assessed as percent decrease in Miller units of beta-galactosidase activity after 90 mins relative to control; type: functional; set-up: scale not given: the % may be the effect or the level left; summary of the method: as §2
Escherichia coli [27] = assay: Effect on ompF-lacZ fusion translation in marA-negative Escherichia coli CH164 mutant assessed as percent decrease in Miller units of beta-galactosidase activity after 120 mins relative to control; type: functional; set-up: scale not given: the % may be the effect or the level left; summary of the method: as §2
Escherichia coli [28] = assay: Effect on ompF-lacZ fusion transcription in wild type Escherichia coli AG100 assessed as percent decrease in Miller units of beta-galactosidase activity after 90 mins relative to control; type: functional; set-up: scale not given: the % may be the effect or the level left; summary of the method: as §3
Escherichia coli [29] = assay: Effect on ompF-lacZ fusion transcription in marA-negative Escherichia coli CH164 mutant assessed as percent decrease in Miller units of beta-galactosidase activity after 60 mins relative to control; type: functional; set-up: scale not given: the % may be the effect or the level left; summary of the method: as §3
Escherichia coli [30] = assay: Effect on ompF-lacZ fusion transcription in marA-negative Escherichia coli CH164 mutant assessed as percent decrease in Miller units of beta-galactosidase activity after 90 mins relative to control; type: functional; set-up: scale not given: the % may be the effect or the level left; summary of the method: as §3
Escherichia coli [31] = assay: Effect on ompF-lacZ fusion transcription in marA-negative Escherichia coli CH164 mutant assessed as percent decrease in Miller units of beta-galactosidase activity after 120 mins relative to control; type: functional; set-up: scale not given: the % may be the effect or the level left; summary of the method: as §2
Escherichia coli [32] = assay: Induction of ompX transcription in SoxS-positive Escherichia coli K12 relative to control; type: functional

| SMILES | Activity (Escherichia coli [1]) | Activity (Escherichia coli [2]) | Activity (Escherichia coli [3]) | Activity (Klebsiella aerogenes [4]) | Activity (Klebsiella aerogenes [5]) | Activity (Escherichia coli [6]) [%] | Activity (Escherichia coli [7]) [%] | Activity (Escherichia coli [8]) [%] | Activity (Escherichia coli [9]) [%] | Activity (Escherichia coli [10]) [%] | Activity (Escherichia coli [11]) [%] | Activity (Escherichia coli [12]) | Activity (Escherichia coli [13]) | Activity (Escherichia coli [14]) [%] | Activity (Escherichia coli [15]) [%] | Activity (Escherichia coli [16]) [%] | Activity (Escherichia coli [17]) [%] | Activity (Escherichia coli [18]) [%] | Activity (Escherichia coli [19]) [%] | Activity (Escherichia coli [20]) [%] | other results |
| --- | --- | --- | --- | --- | --- | --- | --- | --- | --- | --- | --- | --- | --- | --- | --- | --- | --- | --- | --- | --- | --- |
| CCn1cc(C(=O)O)c(=O)c2ccc(C)nc21 | Active | Active | Active | Active | Active |  |  |  |  |  |  |  |  |  |  |  |  |  |  |  |  |
| NCCc1ccccc1 | Active | Active | Active | Active | Active |  |  |  |  |  |  |  |  |  |  |  |  |  |  |  |  |
| c1ccc(-c2ccccn2)nc1 [DIPYRIDYL] |  | Active | Active | Active | Active | 7.4 | 16.1 | 18.4 | 19 | 28.6 | 52 | 2 | Active | 53 | 55 |  |  |  |  |  |  |
| CCn1cc(C(=O)O)c(=O)c2cc(F)c(N3CCNCC3)cc21 [NORFLOXACIN] | Active | Active | Active | Active | Active |  | 27.1 | 27.5 | 21.7 | 22 | 14.1 |  | 1.5 |  | 16.6 | 14.9 | 24 | 18.6 | 19.2 | 13.2 | Activity (Escherichia coli [21]): 8.2% |
| CO[C@@H]1[C@@H](OC(N)=O)[C@@H](O)[C@H](Oc2ccc3c(O)c(NC(=O)c4ccc(O)c(CC=C(C)C)c4)c(=O)oc3c2C)OC1(C)C [NOVOBIOCIN] |  | Active | Active | Active | Active | 21.3 | 38.4 | 50.9 | 45.3 | 55.2 | 48.5 | 2 | Active | 39.8 | 46.8 | 28.6 | 36.5 | 25.3 | 36 | 25.5 | Activity (Escherichia coli [22]): 28.4%; Activity (Klebsiella aerogenes [23]): Active; Activity (Escherichia coli [24]): 17%; Activity (Escherichia coli [25]): 23.6%; Activity (Escherichia coli [26]): 21.2%; Activity (Escherichia coli [27]): 26.9%; Activity (Escherichia coli [28]): 32.6%; Activity (Escherichia coli [21]): 25.7%; Activity (Escherichia coli [29]): 9.5%; Activity (Escherichia coli [30]): 20%; Activity (Escherichia coli [31]): 24.5% |
| C[n+]1ccc(-c2cc[n+](C)cc2)cc1 [PARAQUAT] | Active | Active | Active | Active | Active |  |  |  |  |  |  |  |  |  |  |  |  |  |  |  | Activity (Escherichia coli [32]): 1.2 |
| O=C(O)c1ccccc1O [SALICYLIC ACID] |  | Active | Active | Active | Active | 42.5 | 46.8 | 45.6 | 40.9 | 43.7 | 59 | 2 |  | 51.8 | 49 | 25 | 17.3 | 26 | 14.8 | 29.9 | Activity (Escherichia coli [22]): 35.3%; Activity (Klebsiella aerogenes [23]): Active; Activity (Escherichia coli [24]): 21%; Activity (Escherichia coli [28]): 25.7%; Activity (Escherichia coli [21]): 15.8%; Activity (Escherichia coli [29]): 17.4%; Activity (Escherichia coli [30]): 15.5% |
